Laboratory results from ChEMBL document CHEMBL3627607, “A Novel Pyrazolopyridine with in Vivo Activity in Plasmodium berghei- and Plasmodium falciparum-Infected Mouse Models from Structure-Activity Relationship Studies around the Core of Recently Identified Antimalarial Imidazopyridazines” (J Med Chem, 2015).

Tests used:
[1] = Metabolic stability of the compound in mouse liver microsomes assessed as compound remaining at 0.1 uM after 30 mins by LC-MS/MS analysis; type: ADME; conditions: 0.5 h
[2] = test system: Plasmodium falciparum; experiment: Antiplasmodial activity against multidrug resistant Plasmodium falciparum K1 infected in human erythrocytes after 48 hrs by [3H]-hypoxanthine incorporation assay; type: functional, organism-based
[3] = test system: Plasmodium falciparum; experiment: Antiplasmodial activity against drug sensitive Plasmodium falciparum NF54 infected in human erythrocytes after 48 hrs by [3H]-hypoxanthine incorporation assay; type: functional, organism-based
[4] = Selectivity index, ratio of IC50 for CHO cells to IC50 for multidrug resistant Plasmodium falciparum K1; type: toxicity, cell-based; conditions: hamster, read-out: Ratio IC50
[5] = test system: Plasmodium berghei; experiment: Antiplasmodial activity against Plasmodium berghei ANKA expressing GFP infected in mouse assessed as means survival days at 50 mg/kg, po qd for 4 days; type: functional
Outline: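 Mice (n = 3) infected with GFP-transfected P. berghei ANKA. Compounds dissolved or suspended in HPMC vehicle (0.5% w/v hydroxypropylmethylcellulose, 0.5% v/v benzyl alcohol, 0.4% v/v Tween 80, 0.9% w/v NaCl in water). Dosed orally 4, 24, 48 and 72 h after infection. Parasitemia read by flow cytometry (detection limit 0.1%). Survival recorded as mean survival time in days.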

[6] = test system: Blood; experiment: Drug level in mouse blood at 50 mg/kg, po after 24 hrs; type: ADME, organism-based; conditions: in vivo, 24 h, BLD = below limit of detection
Outline: (§1)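 Snapshot whole-blood levels of parent and its sulfone metabolite at 1, 4 and 24 h after the first 50 mg/kg oral dose. Samples came from the P. berghei-infected efficacy mice, dosed in HPMC suspension vehicle.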

[7] = Drug level in mouse blood at 50 mg/kg, po after 4 hrs; type: ADME, organism-based; conditions: read-out: Drug uptake; outline: as §1
[8] = test system: Liver microsome; experiment: Metabolic stability of the compound in rat liver microsomes assessed as compound remaining at 0.1 uM after 30 mins by LC-MS/MS analysis; type: ADME; conditions: 0.5 h
[9] = Selectivity index, ratio of IC50 for CHO cells to IC50 for Plasmodium falciparum NF54; type: toxicity, cell-based; conditions: hamster, read-out: Ratio IC50
[10] = test system: Liver microsome; experiment: Metabolic stability of the compound in human liver microsomes assessed as compound remaining at 0.1 uM after 30 mins by LC-MS/MS analysis; type: ADME; conditions: 0.5 h
[11] = Selectivity index, ratio of IC50 for African green monkey VERO cells to IC50 for multidrug resistant Plasmodium falciparum K1; type: toxicity, cell-based; conditions: read-out: Ratio IC50
[12] = test system: Plasmodium berghei; experiment: Antiplasmodial activity against Plasmodium berghei ANKA expressing GFP infected in mouse assessed as reduction of parasitemia level at 50 mg/kg, po qd for 4 days measured on day 4 post last dose by flow cytometric analysis relative to control; type: functional; design: scale not given: the % may be the effect or the level left
Outline: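 Mice (n = 3) infected with GFP-transfected P. berghei ANKA. Test agents were suspended in HPMC vehicle (0.5% w/v hydroxypropylmethylcellulose, 0.5% v/v benzyl alcohol, 0.4% v/v Tween 80, 0.9% w/v NaCl in water). Dosed orally at 4, 24, 48 and 72 h post-infection. Parasitemia read by flow cytometry on day 4 (96 h), detection limit 0.1%. Activity = control-minus-treated mean % parasitemia, relative to control.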

[13] = Selectivity index, ratio of IC50 for African green monkey VERO cells to IC50 for Plasmodium falciparum NF54; type: toxicity, cell-based; conditions: read-out: Ratio IC50
[14] = Solubility of the compound in 0.01M HCl at pH 2 by Nephelometric analysis; type: physicochemical; conditions: buffer
[15] = Drug level in mouse blood at 50 mg/kg, po after 1 hr; type: ADME, organism-based; conditions: read-out: Drug uptake; outline: as §1
[16] = Volume of distribution in rat at 5 mg/kg, iv; type: ADME, organism-based; conditions: in vivo
[17] = Half life in rat at 20 mg/kg, po; type: ADME, organism-based; conditions: in vivo
[18] = Oral bioavailability in rat at 20 mg/kg; type: ADME, organism-based; conditions: in vivo
[19] = Half life in rat at 5 mg/kg, iv; type: ADME, organism-based; conditions: in vivo
[20] = Plasma clearance in rat at 5 mg/kg, iv; type: ADME, organism-based

Structure (SMILES) | Stability [1] | IC50 [2] | IC50 [3] | selectivity ratio [4] | MSD [5] | Drug uptake [6] | concentration at 4 h [7] | Stability [8] | selectivity ratio [9] | Stability [10] | selectivity ratio [11] | Activity [12] | selectivity ratio [13] | solubility [14] | concentration at 1 h [15] | Vd [16] | half-life [17] | bioavailability [18] | half-life [19] | clearance [20]
CS(=O)(=O)c1ccc(-c2cnn3c2NC(c2cccc(S(=O)(=O)C4CC4)c2)CC3)cc1 (stereo unspecified) | Stable | 46 nM | 44 nM | > 1000 | 7 days | BLD | 177 nM | Stable | > 1000 | Stable | > 1000 | 78% | > 1000 | soluble | 456 nM | – | – | – | – | –
CS(=O)(=O)c1ccc(-c2cnc3ccc(-c4cccc(S(=O)(=O)C5CC5)c4)cn23)cc1 | Stable | 38 nM | 46 nM | 700 | 10 days | – | – | Stable | 700 | Stable | 700 | 99.5% | 700 | – | – | 2.3 L/kg | 3.9 h | 51% | 3 h | 8.7 mL/min/kg
